Reference: ChEMBL document CHEMBL1140583, “A polyacetylene compound from herbal medicine regulates genes associated with thrombosis in endothelial cells” (2007)

What was measured:
Type in all cases: functional, Homo sapiens
HUVEC [1] = experiment: Decrease in perlecan gene expression in HUVEC at 5 ug/ml after 4 hrs relative to control
HUVEC [2] = experiment: Increase in TI-PARP gene expression in HUVEC at 5 ug/ml after 4 hrs relative to control
HUVEC [3] = experiment: Decrease in zinc finger and BTB domain containing 16 gene expression in HUVEC at 5 ug/ml after 4 hrs relative to control
HUVEC [4] = experiment: Decrease in mesenchyme homebox2 gene expression in HUVEC at 5 ug/ml after 4 hrs relative to control
HUVEC [5] = experiment: Decrease in ATP-binding cassette, subfamily G, member 1 gene expression in HUVEC at 5 ug/ml after 4 hrs relative to control
HUVEC [6] = experiment: Increase in COX2 gene expression in HUVEC at 5 ug/ml after 4 hrs relative to control
HUVEC [7] = experiment: Increase in CYP450, family 1, subfamily B, polypeptide 1 gene expression in HUVEC at 5 ug/ml after 4 hrs relative to control
HUVEC [8] = experiment: Increase in solute carrier family 7, member 11 gene expression in HUVEC at 5 ug/ml after 4 hrs relative to control
HUVEC [9] = experiment: Decrease in AT rich interactive domain 1A gene expression in HUVEC at 5 ug/ml after 4 hrs relative to control
HUVEC [10] = experiment: Increase in SerpinB2 gene expression in HUVEC at 5 ug/ml after 4 hrs relative to control
How it was run: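 HUVEC exposed to the purified compound at 5 μg/ml. SerpinB2 mRNA quantified by real-time RT-PCR against untreated control HUVEC, reported as log2 relative quantity (log2RQ). The same SerpinB2 RT-PCR read-out guided activity-based fractionation of the herbal extract.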

SMILES: C/C=C/C#CC#C/C=C/CCC(CCOC(C)=O)OC(C)=O (stereo not given)
- Fold change (HUVEC [1]): -1.7
- Fold change (HUVEC [2]): 2.3
- Fold change (HUVEC [3]): -2
- Fold change (HUVEC [4]): -2.1
- Fold change (HUVEC [5]): -1.9
- Fold change (HUVEC [6]): 2
- Fold change (HUVEC [7]): 6.5
- Fold change (HUVEC [8]): 2.3
- Fold change (HUVEC [9]): -1.9
- Fold change (HUVEC [10]): 2
